Data on nine molecules can be found in ChEMBL document CHEMBL6096643 (Bioorg Med Chem, 2024).

Series [1] deals with A10. Description: Disruption of microtubule network in rat A10 cells at 2.5 uM incubated for 18 hrs by fluorescence microscopic analysis. The format is cell-based. The essentials: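 Rat A-10 cells grown on glass coverslips, exposed 18 h to a range of compound concentrations (single-concentration image at 2.5 μM), then fixed. Microtubules stained by indirect immunofluorescence with β-tubulin antibody, nuclei with 4,6-diamidino-2-phenylindole. Interphase microtubule loss scored visually by fluorescence microscopy against vehicle control.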

The test system of another series is MIA PaCa-2. As to the kind of experiment: Cytotoxicity against human MIA PaCa-2 cells at 1.562 to 100 uM measured after 48 hrs by CellTiter 96 Aqueous One Solution Cell Proliferation Assay. The format is functional, cell-based. The settings on record: dose 1.562-100 µM.
Series [2] deals with T1, Tubulin (Homo sapiens) (UniProt P68371+Q9H4B7+P0DPH7+P68366+Q13509+Q71U36+P04350+Q3ZCM7+P07437+P68363+Q9BQE3+Q6PEY2+Q13885+Q9BVA1+Q9BUF5). Description: Inhibition of [3H]colchicine binding to tubulin (unknown origin) at 5 uM relative to control. The format is protein-complex assay. The essentials: (§1)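 Tubulin at 1.0 μM (0.1 mg/mL), [3H]colchicine at 5.0 μM, compounds at 5 or 50 μM. Bound colchicine measured by DEAE-cellulose filter method; triplicate experiments.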

Series [3] deals with T1, Tubulin (Homo sapiens). Description: Inhibition of [3H]colchicine binding to tubulin (unknown origin) at 50 uM relative to control. The format is protein-complex assay. The essentials:
as §1

Series [4] is described as follows: Disruption of microtubule network in rat A10 cells incubated for 18 hrs by fluorescence microscopic analysis. The format is cell-based. The essentials:
(§2)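 A-10 cells on glass coverslips exposed to a range of compound concentrations for 18 h. Cells fixed, microtubules stained with β-tubulin antibody, nuclei with DAPI, then viewed by fluorescence microscopy. Microtubule loss estimated visually, EC50 taken from dose-response curves, two independent experiments.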

In another series the test system is MCF7. Description: Antiproliferative activity against human MCF7 cells assessed as cell growth inhibition measured after 48 hrs by sulforhodamine B assay. The format is functional, cell-based. Conditions: MCF7, 48 h. In short, it runs like this:
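MCF-7 cells grown 24 h without drug, then 48 h with varying compound concentrations. Total cell protein measured by sulforhodamine B assay; IC50 for growth inhibition derived.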

Series [5] is described as follows: Inhibition of bovine brain tubulin polymerization preincubated for 15 mins followed by GTP addition and measured after 20 mins. Set-up: species or system Bos taurus.
Series [6] is described as follows: Cytotoxicity against human HPDE cells measured after 48 hrs by CellTiter 96 Aqueous One Solution Cell Proliferation Assay. It counts as toxicity, cell-based.
A further series concerns HCT-116. Description: Cytotoxicity against human HCT-116 cells measured after 48 hrs by CellTiter 96 Aqueous One Solution Cell Proliferation Assay. Conditions: HCT-116, 48 h. The format is functional, cell-based.
Series [7] deals with A10. Description: Disruption of microtubule network in rat A10 cells at 15 uM incubated for 18 hrs by fluorescence microscopic analysis. It counts as cell-based. In short, it runs like this: as §2
Series [8] relates to A10. As to the kind of experiment: Disruption of microtubule network in rat A10 cells at 20 uM incubated for 18 hrs by fluorescence microscopic analysis. The format is cell-based. The essentials: as §2

Active and inactive are the calls of the source. The rule behind the calls is not given here.

The term inhibition denotes the drop in the measured response relative to a control, in per cent. As usually defined, the EC50 is the concentration giving half of the maximal effect. A low value points to an effect from little substance. For orientation: IC50 means the point on the concentration scale where inhibition reaches its midpoint. With `COc1ccc(C(=O)c2cc(OC)c(OC)c(OC)c2)cc1B(O)O`, in the series with A10 [1], the result was Active. Moreover, in the series on MIA PaCa-2, the Activity result is “Active; Compound Showed Less Toxicity Than Hct-116 Cells”. In addition, the inhibition was found to be 21% on Tubulin (Homo sapiens) [2] and 59% at Tubulin (Homo sapiens) [3]. The same molecule gave an EC50 in series [4] of 5 µM. The concentration for half-maximal inhibition (IC50) turned out to be 0.3 µM with MCF7 and 12 µM in series [5]. Further, the IC50 at 48 h in [6] is more than 50 µM.
As to `COc1ccc(C(=O)c2cc(OC)c(OC)c(OC)c2)cc1O` [PHENSTATIN], the inhibition at Tubulin (Homo sapiens) [2] stood at 86%. Also, the inhibition result on Tubulin (Homo sapiens) [3] was “inactive”. For the same molecule, the 50% inhibitory concentration (IC50) in [5] came to 1 µM. In series [6], the IC50 at 48 h was more than 50 µM.
With `COc1cc(C(=O)c2cnc(OC)c(B(O)O)c2)cc(OC)c1OC`, the inhibition result at Tubulin (Homo sapiens) [2] and at Tubulin (Homo sapiens) [3] was “inactive” each time. Besides, the EC50 in series [4] is more than 50 µM. Besides, the 50% inhibitory concentration (IC50) in the series with MCF7 was more than 2.5 µM; in series [5], more than 40 µM. The same molecule yielded an IC50 at 48 h in [6] of more than 50 µM.
As for `COc1cc(/C=C\c2cnc(OC)c(B(O)O)c2)cc(OC)c1OC`, the inhibition result at Tubulin (Homo sapiens) [2] and at Tubulin (Homo sapiens) [3] was “inactive” in each case. This molecule also returned an EC50 in [4] of 9 µM. The 50% inhibitory concentration (IC50) was 0.39 µM in the series with MCF7, less than 5 µM in the series with HCT-116 and 30 µM in series [5]. The outcome with A10 [7] was Active. For the same molecule, the 50% inhibitory concentration (IC50) at 48 h in series [6] was more than 50 µM.
Turning to `COc1cc(/C=C\c2ccccc2B(O)O)cc(OC)c1OC`, the Activity result in the series on MIA PaCa-2 is on record as “Active; Compound Showed Less Toxicity Than Hct-116 Cells”. Moreover, the inhibition result at Tubulin (Homo sapiens) [2] and at Tubulin (Homo sapiens) [3] was “inactive” each time. This molecule also showed an EC50 in series [4] of 51 µM. The IC50 was more than 2.5 µM in the series with MCF7, less than 5 µM in the series on HCT-116 and more than 40 µM in series [5]. For the same molecule, in series [6], the 50% inhibitory concentration (IC50) at 48 h was more than 50 µM.
In [4], `COc1ccc(/C=C\c2cc(OC)c(OC)c(OC)c2)cc1O` [COMBRETASTATIN A4] had a 50% effective concentration (EC50) of less than 0.025 µM. In [6], this molecule showed an IC50 at 48 h of more than 50 µM.
`COc1ccc(/C=C\c2cc(OC)c(OC)c(OC)c2)cc1B(O)O`: the inhibition on Tubulin (Homo sapiens) [3] amounted to 99%. For the same molecule, the EC50 in series [4] came to 0.058 µM. This molecule had an IC50 in [5] of 1.5 µM. The molecule further returned an IC50 at 48 h in [6] of more than 50 µM.
Turning to `COc1cc(/C=C\c2cccc(B(O)O)c2)cc(OC)c1OC`, the inhibition entry on Tubulin (Homo sapiens) [2] and on Tubulin (Homo sapiens) [3] was “inactive” in each case. In addition, it took 9 µM to reach a half-maximal effect in series [4] (EC50). Besides, the half-maximal inhibitory concentration (IC50) in the series on MCF7 is 0.85 µM; with HCT-116, less than 5 µM; in series [5], 27 µM. The molecule further returned an IC50 at 48 h in series [6] of more than 50 µM.
In the case of `COc1cc(/C=C\c2ccc(B(O)O)cc2)cc(OC)c1OC`, the inhibition was found to be 6.4% at Tubulin (Homo sapiens) [2] and 77% on Tubulin (Homo sapiens) [3]. The midpoint of the response in [4], the EC50, lay at 4 µM. The IC50 is 0.48 µM in the series on MCF7, less than 5 µM in the series on HCT-116 and 10 µM in series [5]. Further, the result in the series on A10 [8] was Active. In series [6], this molecule returned an IC50 at 48 h of more than 50 µM.
